# Screening data as filed in PubChem BioAssay.
# An excerpt weighted towards active compounds, which were near 2.6% of everything screened.
# MEKK3 PB1 HTS – modulators of MEKK3-MEK5 PB1 binding, primary screen, biochemical, wildtype MEKK3, multiplex bead flow cytometry, Alexa488-MEK5 | binding response (% of control), % at 10 µM | 290,000 tested, 1.4% active | Mitogen-activated protein kinase kinase kinase 3 (Homo sapiens), Q99759 | bead-based flow cytometry, Alexa488-MEK5 binding to MEKK3; actives lie on both sides; 0 = blocked by unlabeled MEK5, 100 = vehicle;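 active = binding response more than 3 SD above or below the average of its plate-row segment, actives on both sides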;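 note: Alexa488 bead fluorescence after subtracting the streptavidin-only scavenger bead signal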
# Target sequence (Q99759 whole entry, looked up): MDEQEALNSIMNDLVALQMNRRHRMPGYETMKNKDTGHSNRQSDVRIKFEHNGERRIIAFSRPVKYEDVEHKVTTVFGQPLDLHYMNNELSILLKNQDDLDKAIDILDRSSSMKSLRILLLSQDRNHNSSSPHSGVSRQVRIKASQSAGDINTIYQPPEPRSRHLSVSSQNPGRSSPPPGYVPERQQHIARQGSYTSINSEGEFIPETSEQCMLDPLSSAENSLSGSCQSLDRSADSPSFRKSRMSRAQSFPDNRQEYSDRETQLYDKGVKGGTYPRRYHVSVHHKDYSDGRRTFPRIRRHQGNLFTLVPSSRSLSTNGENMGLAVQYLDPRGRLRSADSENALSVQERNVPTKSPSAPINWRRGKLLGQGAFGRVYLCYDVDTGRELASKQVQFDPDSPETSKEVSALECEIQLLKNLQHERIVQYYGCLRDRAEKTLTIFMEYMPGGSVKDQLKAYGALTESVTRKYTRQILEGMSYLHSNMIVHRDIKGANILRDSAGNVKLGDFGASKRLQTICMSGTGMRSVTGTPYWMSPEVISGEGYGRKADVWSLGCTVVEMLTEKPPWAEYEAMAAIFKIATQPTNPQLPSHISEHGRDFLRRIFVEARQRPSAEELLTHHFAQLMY
# Lipid droplet – inhibitors of hepatocyte lipid droplet formation, primary screen, imaging, high-throughput imaging, BODIPY stain | AML12 mouse hepatocytes, oleate lipid droplets | inhibition, % at 6.5 µM | 240,000 tested, 0.4% active | AID 1656, 2009;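 active = lipid droplet intensity inhibited by at least 50%, with more than 500 cells counted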
#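 Assay system: AML12 mouse liver cells | Compound dosing: One dose, 6.5 µM compound | Read-out basis: Droplet intensity reduction, % inhibition | Measured by: Fluorescence imaging, 20x objective, two fields per well | Schedule: Overnight treatment with compound plus oleate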
# MEKK2 WT-MEK5 – modulators of MEK5 binding to wildtype MEKK2, primary screen, biochemical, multiplex bead flow cytometry, Alexa488-MEK5 | Alexa488-MEK5 binding to MEKK2 WT; actives lie on both sides | binding response (% of control), % at 10 µM | 290,000 tested, 1.1% active; in the data active = binding response below about 67% or above about 130%
# MEKK2mut PB1 HTS – MEK5 binding signal on mutant MEKK2 PB1, primary screen, biochemical, multiplex bead flow cytometry, Alexa488-MEK5 | 290,000 tested, 0.35% active | percent response, % at 10 µM | Alexa488-MEK5 binding to MEKK2 mutant; in the data active = percent response above about 24%, passing the limit was not always enough
# MEKK2wt confirm – modulators of MEK5 binding to wildtype MEKK2, confirmation, biochemical, single concentration, multiplex bead flow cytometry. shares compounds with MEKK3 PB1 HTS. binding response (% of control), % at 10 µM. Alexa488-MEK5 binding to MEKK2 WT; actives lie on both sides. 5,900 tested, 2.4% active. AID 1892, 2009; in the data active = binding response below about 16% or above about 210%; inactive = in between
# MEKK2mut-MEK5 – mutant MEKK2 PB1-MEK5 binding signal retest – biochemical, single concentration, multiplex bead flow cytometry, confirmation; 5,900 tested, 2% active; percent response, % at 10 µM; shares compounds with MEKK3 PB1 HTS; Alexa488-MEK5 binding to MEKK2 mutant; in the data active = percent response mostly above about 71%, no sharp cut-off; inactive = mostly below about 38%;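 note: higher means compound restores mutant binding toward wildtype level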
# MEKK3-MEK5 inh – MEKK3 wild-type PB1 binding to MEK5, inhibitors, confirmation, biochemical, bead multiplex flow cytometry, single concentration, wildtype. 5,900 tested, 1.8% active. Alexa488-MEK5 binding to MEKK3; active compounds read low. binding response (% of control), % at 10 µM. AID 1894, 2009. shares compounds with MEKK3 PB1 HTS;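 active = binding response below 72% of control, or above a set upper limit, though filed actives all read lower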;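 note: 100% = DMSO only wells and 0% = binding blocked by excess unlabeled MEK5; lower values mean stronger disruption of MEK5 binding to MEKK3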
# * hit, by the source's call; nt = no result given; [ ] = another dose, or the depositor's remark.
SMILES,MEKK3 PB1 HTS,Lipid droplet,MEKK2 WT-MEK5,MEKK2mut PB1 HTS,MEKK2wt confirm,MEKK2mut-MEK5,MEKK3-MEK5 inh
C#CCOCCOCCOCCNc1nc(N2CCN(C(=O)[C@H]([C@@H](C)CC)n3cc([C@@H](N)CC(C)C)nn3)CC2)nc(N2CCN(C(=O)[C@H](Cc3ccc(O)cc3)n3cc([C@@H](N)C(C)CC)nn3)CC2)n1 (some centres not stated),106,0,156*,21,129,15,103
Cc1cc(C)n2ncc(/C(N)=N/OC(=O)Nc3ccccc3)c2n1,102,-10,105,2,nt,nt,nt
COc1ccc(/C(C)=N/NC(=O)c2cc(-c3cccnc3)nc3ccccc23)cc1,147*,-25,110,0,129,27,121
CCOC(=O)C1CCN(C(=O)C2CCN(S(=O)(=O)N3CCC4(CC3)OCCO4)CC2)CC1,101,19,100,1,nt,nt,nt
COc1cc(OC)cc(C(=O)Nc2ccc3c(c2)COC3=O)c1,121,8,113,9,nt,nt,nt
Cc1ccc(SCc2nc3ccccc3[nH]2)cc1,2.0*[inhibitor],nt,2.0*[inhibitor],-37,104,8,106
COc1ccc(NC(=O)NC2CCCCCCC2)cc1,106,-2,109,8,nt,nt,nt
COc1ccc(/C(C)=N\NS(=O)(=O)c2ccccc2)cc1OC,132*,-6,110,1,99,-1,105
COc1ccc(-c2oc3ncnc(NCCCN4CCOCC4)c3c2-c2ccc(OC)cc2)cc1,85,-18,138*,10,133,14,102
CCn1c(SCC(=O)Nc2cc3oc4ccccc4c3cc2OC)nnc1-c1cccs1,103,-18,99,2,nt,nt,nt
COc1ccccc1-c1nnc(SCC(=O)O)n1-c1ccccc1,135*,3,116,1,101,11,105
CC(c1ccccc1)C1OCC(C[N+]2(C)CCCCC2)O1 (configuration not stated),43*[inhibitor],-11,47*[inhibitor],-18,105,7,105
O=C(CSC1=NCCS1)c1ccc(Cl)cc1,115,-3,282*,129*,104,-6,102
COc1cccc(-c2cc3nc(-c4ccccc4)cc(N4CCC5(CC4)OCCO5)n3n2)c1,125*,nt,137*,25*,103,-2,103
COc1ccccc1N1CCN(S(=O)(=O)c2ccccc2)CC1,94,10,96,-4,nt,nt,nt
COc1cc2[nH]c(C(=O)Nc3ccc(F)cc3)cc2c(OC)c1OC,111,-34,108,10,nt,nt,nt
Cc1ccc(S(=O)(=O)NC(=O)COc2ccc(Cl)cc2Cl)cc1,101,-1,101,-1,nt,nt,nt
Fc1ccc(SCCc2ccncc2)cc1,103,nt,103,17,nt,nt,nt
CCCCN1C(=O)C(CC(=O)NCC)SC1=Nc1ccccc1 (configuration not stated),134*,11,108,6,95,4,95
COC(=O)C(F)(F)Sc1c(C)[nH]c2ccccc12,79*[inhibitor],10,86,-8,105,9,106
COc1ccc(N2CC(C(=O)Nc3nnc(SCC(=O)NCC4CCCO4)s3)CC2=O)cc1 (configuration not stated),103,-6,99,4,nt,nt,nt
